ChEMBL document CHEMBL1153293, “Discovery and optimization of piperidyl benzamide derivatives as a novel class of 11beta-HSD1 inhibitors” (Bioorg Med Chem Lett, 2009)

What was measured:
[1] = Metabolic stability in human liver microsome assessed as compound remaining after 30 mins; type: ADME; conditions: liver microsomes, read-out: Stability
[2] = molecular target: T1, Nuclear receptor subfamily 1 group I member 2 (Homo sapiens, UniProt O75469); experiment: Activity at human PXR receptor transfected in human HepG2 cells assessed as receptor activation at 2 uM by luciferase based reporter gene assay relative to rifampin; type: cell-based; conditions: hepg2, 2 µM
T1 sequence (O75469 whole entry): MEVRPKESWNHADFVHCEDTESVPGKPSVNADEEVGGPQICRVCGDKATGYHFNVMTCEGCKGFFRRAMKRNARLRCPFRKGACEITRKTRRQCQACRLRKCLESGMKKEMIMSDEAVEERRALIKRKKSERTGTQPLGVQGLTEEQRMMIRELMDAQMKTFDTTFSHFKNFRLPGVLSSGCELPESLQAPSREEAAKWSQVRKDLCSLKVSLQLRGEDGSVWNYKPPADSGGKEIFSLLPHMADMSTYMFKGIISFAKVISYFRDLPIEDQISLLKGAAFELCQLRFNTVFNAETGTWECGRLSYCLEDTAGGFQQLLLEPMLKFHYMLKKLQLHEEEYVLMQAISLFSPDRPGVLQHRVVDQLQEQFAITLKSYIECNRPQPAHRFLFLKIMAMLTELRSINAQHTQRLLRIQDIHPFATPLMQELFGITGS
Summary of the method: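 HepG2 cells transfected with human PXR cDNA and a luciferase reporter construct driven by the CYP3A4 gene. Cells were exposed to test article, and luciferase activity was read by chemiluminescence. Rifampin at 10 µM served as the positive control.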

[3] = Metabolic stability in rat liver microsome assessed as compound remaining after 30 mins; type: ADME; conditions: liver microsomes, read-out: Stability
[4] = Metabolic stability in rat hepatocyte assessed as compound remaining after 90 mins; type: ADME, cell-based; conditions: hepatocytes, read-out: Stability
[5] = Fraction unbound in rat plasma; type: ADME, cell-free
Summary of the method: (§1)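 Unbound fraction (fu) in plasma was measured with a 4 h ultracentrifugation protocol, with samples analyzed by mass spectrometry.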

[6] = Metabolic stability in human hepatocyte assessed as compound remaining after 90 mins; type: ADME, cell-based; conditions: hepatocytes, read-out: Stability
[7] = Fraction unbound in human plasma; type: ADME, cell-free; summary of the method: as §1
HeLa = experiment: Cytotoxicity against human HeLa cells; type: functional, cell-based
[8] = Oral bioavailability in rat at 2.0 mg/kg; type: ADME, organism-based; conditions: in vivo
Summary of the method: (§2)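 Rats received each compound both iv (0.39, 0.50 or 0.51 mg/kg, depending on compound) and orally at 2.0 mg/kg. Plasma clearance was taken from the iv arm and oral bioavailability (%F) from the po dose.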

[9] = Clearance in rat at 0.50 mg/kg, iv; type: ADME, organism-based; parameters: dose 0.5 mg/kg, route intravenous; conditions: in vivo, 0.5 mg/kg; summary of the method: as §2
[10] = Clearance in rat at 0.39 mg/kg, iv; type: ADME, organism-based; parameters: dose 0.39 mg/kg, route intravenous; conditions: in vivo; summary of the method: as §2
[11] = Clearance in rat at 0.51 mg/kg, iv; type: ADME, organism-based; parameters: dose 0.51 mg/kg, route intravenous; conditions: in vivo; summary of the method: as §2
[12] = molecular target: T2, 11-beta-hydroxysteroid dehydrogenase 1 (Homo sapiens, UniProt P28845); experiment: Inhibition of human recombinant 11beta-HSD1 expressed HEK293 cells by scintillation proximity assay; type: cell-based
[13] = molecular target: T2, 11-beta-hydroxysteroid dehydrogenase 1; experiment: Inhibition of human recombinant 11beta-HSD1 expressed HEK293 cells by scintillation proximity assay in presence of human serum albumin; type: cell-based
[14] = molecular target: T2, 11-beta-hydroxysteroid dehydrogenase 1; experiment: Inhibition of human recombinant 11beta-HSD1 expressed in baculovirus system by scintillation proximity assay

T2 sequence (P28845 whole entry): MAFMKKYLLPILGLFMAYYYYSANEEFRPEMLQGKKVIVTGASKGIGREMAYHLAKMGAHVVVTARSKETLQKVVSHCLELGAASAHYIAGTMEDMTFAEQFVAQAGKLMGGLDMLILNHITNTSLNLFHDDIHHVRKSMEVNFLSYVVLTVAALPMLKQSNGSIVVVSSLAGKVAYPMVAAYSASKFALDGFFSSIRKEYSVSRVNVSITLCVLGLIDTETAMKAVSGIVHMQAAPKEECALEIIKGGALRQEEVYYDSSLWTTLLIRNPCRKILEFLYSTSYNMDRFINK

| Structure (SMILES) | remaining at 0.5 h [1] | Activity [2] | remaining at 0.5 h [3] | IC50 (HeLa) | also measured |
| --- | --- | --- | --- | --- | --- |
| C[C@](O)(c1ccc(C(=O)N(C2CC2)[C@H]2CC[C@H](CC3(C(N)=O)CC3)CC2)cc1)C(F)(F)F | > 90% | 6.5% | > 90% | 8 µM | remaining at 1.5 h [4]: 73%; fraction unbound [5]: 0.048; remaining at 1.5 h [6]: > 90%; fraction unbound [7]: 0.12 |
| C[C@@](O)(c1ccc(C(=O)N(C2CC2)[C@H]2CC[C@@H](CC#N)CC2)cc1)C(F)(F)F | 70% | 74% | 5% | – | – |
| C[C@@](O)(c1ccc(C(=O)N(C2CC2)[C@H]2CC[C@@H](CCC(N)=O)CC2)cc1)C(F)(F)F | > 90% | 100% | 72% | > 10 µM | – |
| C[C@](O)(c1ccc(C(=O)N(C2CC2)C2CCN(CC3(C(N)=O)CC3)CC2)cc1)C(F)(F)F | > 90% | 4% | 86% | > 10 µM | bioavailability [8]: 69%; clearance [9]: 14.8 mL/min/kg; remaining at 1.5 h [4]: 69%; fraction unbound [5]: 0.2; remaining at 1.5 h [6]: > 90%; fraction unbound [7]: 0.48 |
| C[C@](O)(c1ccc(C(=O)N(C2CC2)C2CCN(CC3(C#N)CC3)CC2)cc1)C(F)(F)F | 86% | 3% | 28% | > 10 µM | – |
| C[C@](O)(c1ccc(C(=O)N(C2CC2)[C@H]2CC[C@H](CCC#N)CC2)cc1)C(F)(F)F | > 90% | 30% | – | > 10 µM | – |
| CC(C)(C[C@H]1CC[C@H](N(C(=O)c2ccc([C@](C)(O)C(F)(F)F)cc2)C2CC2)CC1)C(N)=O | > 90% | 4% | > 90% | > 10 µM | bioavailability [8]: 32%; clearance [10]: 21.7 mL/min/kg; remaining at 1.5 h [4]: 10%; remaining at 1.5 h [6]: 84% |
| C[C@](O)(c1ccc(C(=O)N(C2CCC(CC(N)=O)CC2)C2CC2)cc1)C(F)(F)F (mixture of isomers) | – | 1% | – | – | – |
| C[C@@](O)(c1ccc(C(=O)N(C2CC2)[C@H]2CC[C@H](CC#N)CC2)cc1)C(F)(F)F | > 90% | 75% | 73% | – | – |
| C[C@](O)(c1ccc(C(=O)N(C2CC2)[C@H]2CC[C@H](c3cccnc3)CC2)cc1)C(F)(F)F | – | – | – | 2.5 µM | – |
| C[C@@](O)(c1ccc(C(=O)N(C2CC2)[C@H]2CC[C@H](CCC(N)=O)CC2)cc1)C(F)(F)F | > 90% | 5% | > 90% | > 10 µM | bioavailability [8]: 22%; clearance [11]: 50 mL/min/kg; remaining at 1.5 h [4]: < 5%; remaining at 1.5 h [6]: 32% |
| CC(C)(C#N)C[C@H]1CC[C@H](N(C(=O)c2ccc([C@](C)(O)C(F)(F)F)cc2)C2CC2)CC1 | > 90% | 60% | 77% | – | – |
| C[C@](O)(c1ccc(C(=O)N(C2CC2)[C@H]2CC[C@@H](CCC#N)CC2)cc1)C(F)(F)F | 64% | 56% | < 5% | > 10 µM | IC50 [12]: 0.01 µM; IC50 [13]: 0.13 µM; IC50 [14]: 0.0028 µM |
| C[C@](O)(c1ccc(C(=O)N(C2CC2)[C@H]2CC[C@H](CC3(C#N)CC3)CC2)cc1)C(F)(F)F | > 90% | 60% | > 90% | 4 µM | – |
